{"data": "Experimental data of several laboratories", "note": "Compare with care: the assays were run in different laboratories. pIC50: −log10 of the molar value."}
{"Structure (SMILES)": "N.N.[Cl][Pt][Cl]", "cell line": "M109", "assay": "cell growth or viability, MTT", "endpoint": "pIC50", "result": 6.01}
{"Structure (SMILES)": "CC(C)[C@H](NC(=O)[C@H](Cc1c[nH]c2ccccc12)NC(=O)[C@H](Cc1c[nH]cn1)NC(=O)[C@H](CCCNC(=N)N)NC(=O)[C@H](CCCNC(=N)N)NC(=O)[C@H](Cc1c[nH]c2ccccc12)NC(=O)[C@H](Cc1c[nH]c2ccccc12)NC(=O)[C@H](Cc1c[nH]cn1)NC(=O)[C@H](Cc1c[nH]c2ccccc12)NC(=O)[C@H](CCCNC(=N)N)NC(=O)[C@@H](N)CCCCN)C(=O)N[C@H](C(=O)N[C@@H](Cc1c[nH]c2ccccc12)C(N)=O)C(C)C", "cell line": "RAW264.7", "assay": "cell growth or viability, MTT", "setting": "24 h", "endpoint": "pIC50", "result": 3.95}
{"Structure (SMILES)": "COc1cc(O)c(C(=O)/C=C/c2ccc(O)cc2)c(OC)c1", "cell line": "SPCA1", "assay": "cell growth or viability, MTT", "endpoint": "pIC50", "result": 4.60}
{"Structure (SMILES)": "COc1ccc(CCNCc2c(N)nc(N)nc2C2CC2)cc1", "cell line": "Vero", "assay": "cell growth or viability, SRB", "endpoint": "pIC50", "result": 4.15}
{"Structure (SMILES)": "COc1cccc2c1C(=O)c1c(O)c3c(c(O)c1C2=O)C[C@@](O)(C(=O)CO)C[C@@H]3O[C@H]1C[C@H](N)[C@H](O)[C@H](C)O1", "cell line": "SPCA1", "assay": "cell growth or viability, MTT", "endpoint": "pIC50", "result": 4.52}
{"Structure (SMILES)": "N.N.[Cl][Pt][Cl]", "cell line": "SMMC-7721", "assay": "cell growth or viability, MTT", "setting": "20 µM", "endpoint": "inhibition", "result": "73.8%"}
{"Structure (SMILES)": "COc1cccc(CCNCc2c(N)nc(N)nc2C2CC2)c1", "cell line": "Vero", "assay": "cell growth or viability, SRB", "endpoint": "pIC50", "result": 5.14}
{"Structure (SMILES)": "COc1c(O)cc2oc3cc(O)c(CC=C(C)C)c(O)c3c(=O)c2c1CC=C(C)C", "cell line": "22Rv1", "assay": "cell growth or viability", "setting": "48 h", "endpoint": "pIC50", "result": 4.71}
{"Structure (SMILES)": "COc1cc(O)c(C(=O)/C=C/c2ccccc2)c(OC)c1", "cell line": "SPCA1", "assay": "cell growth or viability, MTT", "endpoint": "pIC50", "result": 4.50}
{"Structure (SMILES)": "O=C(CC(=O)C(F)(F)F)C(F)(F)F", "cell line": "HL-60", "assay": "cell growth or viability, resazurin", "setting": "72 h, dark", "endpoint": "pIC50", "result": "< 4.00"}
{"Structure (SMILES)": "C[S+]([O-])CCCCN=C=S (centres unmarked)", "cell line": "RAW264.7", "assay": "NO release, inhibitor, Griess", "setting": "10 µM, LPS-stimulated", "endpoint": "inhibition", "result": "91.6%"}
{"Structure (SMILES)": "N.N.[Cl][Pt][Cl]", "cell line": "CD4", "assay": "cell growth or viability", "setting": "72 h", "endpoint": "IC50", "result": "2.2 µg/mL"}
{"Structure (SMILES)": "Nc1nc(N)c(CNCCc2cccc(Cl)c2)c(C2CC2)n1", "cell line": "Vero", "assay": "cell growth or viability, SRB", "endpoint": "pIC50", "result": 4.12}
{"Structure (SMILES)": "N.N.[Cl][Pt][Cl]", "cell line": "HL-60", "assay": "cell growth or viability, MTT", "setting": "48 h", "endpoint": "pIC50", "result": 5.93}
